Experimental data published in ChEMBL document CHEMBL3044526, “Synthesis, fungicidal activity, and QSAR of pyridazinonethiadiazoles” (2002).

Tested on: Puccinia recondita
Assay: Antifungal activity against Puccinia recondita wheat leaves treated as foliar spray after 10 days relative to triadimefon
Assay type: functional
How it was run: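 Susceptible wheat cv. Ming-Xian 169 (10 germinating seeds per pot) was grown in a greenhouse at 15-20 °C and inoculated with P. recondita, then held 24 h in a moist chamber. Once the leaves were dry, each pot got a 10 mL spray of compound solution. Percent disease control versus untreated pots was scored 10 days later, in triplicate. Triadimefon (100 ppm) was run alongside. D = lg[a/(100−a)] − lg Mw.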

Cc1cc(=O)c(-c2nnc(Nc3cccc(C(F)(F)F)c3)s2)nn1-c1c(Cl)cccc1Cl was tested, and the “inhibition (INH)” value was 50%.
Cc1cc(=O)c(-c2nnc(Nc3ccccc3)s2)nn1-c1ccccc1Cl was tested, and the “inhibition (INH)” value was 10%.
Cc1cc(=O)c(-c2nnc(Nc3cccc(C(F)(F)F)c3)s2)nn1-c1cc(Cl)c(Cl)cc1Cl was tested, and the “inhibition (INH)” value was 70%.
With Cc1cc(=O)c(-c2nnc(Nc3ccccc3)s2)nn1-c1ccc(Cl)cc1Cl the “inhibition (INH)” value was 20%.
For Cc1cc(=O)c(-c2nnc(Nc3cccc(C(F)(F)F)c3)s2)nn1-c1ccccc1, the “inhibition (INH)” value was 60%.
Cc1cc(=O)c(-c2nnc(Nc3cccc(C(F)(F)F)c3)s2)nn1-c1ccc(Cl)cc1 was tested, and the “inhibition (INH)” value was 60%.
With Cc1cc(=O)c(-c2nnc(Nc3cccc(C(F)(F)F)c3)s2)nn1-c1ccc(Cl)cc1Cl the “inhibition (INH)” value was 90%.
Cc1cc(=O)c(-c2nnc(Nc3cccc(C(F)(F)F)c3)s2)nn1-c1ccccc1Cl was tested, and the “inhibition (INH)” value was 70%.
For Cc1cc(=O)c(-c2nnc(Nc3ccccc3F)s2)nn1-c1ccccc1, the “inhibition (INH)” value was 50%.
In the case of Cc1ccc(-n2nc(-c3nnc(Nc4ccccc4F)s3)c(=O)cc2C)c(C)c1, the “inhibition (INH)” value is reported as 90%.
Cc1cc(=O)c(-c2nnc(Nc3ccccc3F)s2)nn1-c1ccccc1Cl was tested, and the “inhibition (INH)” value was 10%.
For Cc1cc(=O)c(-c2nnc(Nc3ccccc3F)s2)nn1-c1c(Cl)cccc1Cl, the “inhibition (INH)” value was 30%.
For Cc1cc(=O)c(-c2nnc(Nc3ccccc3F)s2)nn1-c1ccc(Cl)cc1, the “inhibition (INH)” value was 50%.
Cc1ccc(-n2nc(-c3nnc(Nc4cccc(C(F)(F)F)c4)s3)c(=O)cc2C)c(C)c1 was tested, and the “inhibition (INH)” value was 90%.
With Cc1cc(=O)c(-c2nnc(Nc3ccccc3F)s2)nn1-c1ccc(Cl)cc1Cl the “inhibition (INH)” value was 80%.
In the case of Cc1cc(=O)c(-c2nnc(Nc3ccccc3F)s2)nn1-c1cc(Cl)c(Cl)cc1Cl, the “inhibition (INH)” value is reported as 60%.
